Source: the M2OR odorant receptor database

How the values were obtained:
Settings in all cases: stereoisomer not certain
OR11H2 (Homo sapiens) = biological target: T1, OR11H2 (Homo sapiens) (UniProt Q8NH07)
T1 sequence (whole entry): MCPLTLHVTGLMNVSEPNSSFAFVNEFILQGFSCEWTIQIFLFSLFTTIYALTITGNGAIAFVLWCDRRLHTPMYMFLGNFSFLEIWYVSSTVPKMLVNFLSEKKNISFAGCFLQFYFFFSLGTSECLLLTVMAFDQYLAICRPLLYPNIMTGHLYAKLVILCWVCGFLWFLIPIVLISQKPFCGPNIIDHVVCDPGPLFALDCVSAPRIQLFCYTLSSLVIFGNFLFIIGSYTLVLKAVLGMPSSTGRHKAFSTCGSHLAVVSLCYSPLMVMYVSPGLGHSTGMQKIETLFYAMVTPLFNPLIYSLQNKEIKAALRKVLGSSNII
How it was run: (§1)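 Assay methods differ from source to source, frequently being transient luciferase assays in mammalian cell lines. For each receptor–molecule pair, the label responsive (active) applies when the original authors judged the measured signal statistically different from baseline, and non-responsive (inactive) applies otherwise.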

OR11H4 (Homo sapiens) = biological target: T2, OR11H4 (Homo sapiens) (UniProt Q8NGC9)
T2 sequence (whole entry): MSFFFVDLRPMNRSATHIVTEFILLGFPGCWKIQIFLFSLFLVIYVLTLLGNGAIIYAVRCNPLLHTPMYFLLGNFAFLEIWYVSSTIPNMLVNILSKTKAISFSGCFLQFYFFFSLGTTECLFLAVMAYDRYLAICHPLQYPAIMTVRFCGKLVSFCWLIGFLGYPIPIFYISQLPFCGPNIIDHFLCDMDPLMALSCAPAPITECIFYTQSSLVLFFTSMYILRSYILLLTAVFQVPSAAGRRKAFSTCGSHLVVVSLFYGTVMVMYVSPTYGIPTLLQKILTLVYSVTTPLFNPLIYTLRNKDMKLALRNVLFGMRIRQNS
How it was run: as §1

OR11H6 (Homo sapiens) = biological target: T3, OR11H6 (Homo sapiens) (UniProt Q8NGC7)
T3 sequence (whole entry): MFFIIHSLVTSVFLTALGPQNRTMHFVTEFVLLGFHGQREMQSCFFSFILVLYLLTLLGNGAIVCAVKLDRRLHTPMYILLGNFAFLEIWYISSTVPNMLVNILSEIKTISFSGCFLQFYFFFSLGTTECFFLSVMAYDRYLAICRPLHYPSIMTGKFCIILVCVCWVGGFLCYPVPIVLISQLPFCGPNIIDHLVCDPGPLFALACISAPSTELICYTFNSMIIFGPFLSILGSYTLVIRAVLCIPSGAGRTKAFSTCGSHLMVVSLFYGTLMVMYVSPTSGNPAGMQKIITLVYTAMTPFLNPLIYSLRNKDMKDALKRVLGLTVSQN
How it was run: as §1

OR11L1 (Homo sapiens) = biological target: T4, OR11L1 (Homo sapiens) (UniProt Q8NGX0)
T4 sequence (whole entry): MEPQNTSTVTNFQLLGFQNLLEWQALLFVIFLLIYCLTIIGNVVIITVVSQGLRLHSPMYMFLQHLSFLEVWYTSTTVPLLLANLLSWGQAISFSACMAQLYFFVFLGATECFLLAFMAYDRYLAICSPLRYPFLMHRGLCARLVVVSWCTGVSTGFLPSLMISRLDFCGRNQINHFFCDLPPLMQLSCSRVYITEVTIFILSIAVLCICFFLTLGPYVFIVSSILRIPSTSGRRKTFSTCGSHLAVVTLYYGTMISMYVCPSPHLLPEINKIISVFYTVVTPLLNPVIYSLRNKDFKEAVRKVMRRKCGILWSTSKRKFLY
How it was run: as §1

OR12D2 (Homo sapiens) = biological target: T5, OR12D2 (Homo sapiens) (UniProt P58182)
T5 sequence (whole entry): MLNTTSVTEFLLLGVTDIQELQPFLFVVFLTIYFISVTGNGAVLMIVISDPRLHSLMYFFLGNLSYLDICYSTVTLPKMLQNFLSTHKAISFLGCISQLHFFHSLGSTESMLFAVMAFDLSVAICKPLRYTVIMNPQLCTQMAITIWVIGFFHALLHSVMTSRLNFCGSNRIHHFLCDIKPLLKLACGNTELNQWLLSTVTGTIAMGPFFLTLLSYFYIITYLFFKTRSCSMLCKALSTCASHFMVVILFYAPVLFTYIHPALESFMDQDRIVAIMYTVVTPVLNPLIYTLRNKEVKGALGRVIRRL
How it was run: as §1

OR12D3 (Homo sapiens) = biological target: T6, OR12D3 (Homo sapiens) (UniProt Q9UGF7)
T6 sequence (whole entry): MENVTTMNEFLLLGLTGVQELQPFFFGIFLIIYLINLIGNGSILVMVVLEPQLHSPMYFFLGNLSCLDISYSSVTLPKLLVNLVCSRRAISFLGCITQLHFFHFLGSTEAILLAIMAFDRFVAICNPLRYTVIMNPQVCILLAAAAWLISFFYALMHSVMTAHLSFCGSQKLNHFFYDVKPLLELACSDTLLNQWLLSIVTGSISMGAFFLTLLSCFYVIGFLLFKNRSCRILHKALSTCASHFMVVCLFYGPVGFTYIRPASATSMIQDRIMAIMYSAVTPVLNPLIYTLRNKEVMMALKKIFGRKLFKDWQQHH
How it was run: as §1

OR13A1 (Homo sapiens) = biological target: T7, OR13A1 (Homo sapiens) (UniProt Q8NGR1)
T7 sequence (whole entry): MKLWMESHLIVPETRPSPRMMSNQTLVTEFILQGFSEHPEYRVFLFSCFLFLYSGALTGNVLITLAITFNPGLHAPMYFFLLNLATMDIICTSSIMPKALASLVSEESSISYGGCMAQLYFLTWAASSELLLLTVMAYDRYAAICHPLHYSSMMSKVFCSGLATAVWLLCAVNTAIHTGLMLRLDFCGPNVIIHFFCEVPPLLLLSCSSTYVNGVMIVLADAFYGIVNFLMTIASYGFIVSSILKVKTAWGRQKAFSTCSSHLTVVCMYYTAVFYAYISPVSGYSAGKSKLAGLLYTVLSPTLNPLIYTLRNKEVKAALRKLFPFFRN
How it was run: as §1

OR13C2 (Homo sapiens) = biological target: T8, OR13C2 (Homo sapiens) (UniProt Q8NGS9)
T8 sequence (whole entry): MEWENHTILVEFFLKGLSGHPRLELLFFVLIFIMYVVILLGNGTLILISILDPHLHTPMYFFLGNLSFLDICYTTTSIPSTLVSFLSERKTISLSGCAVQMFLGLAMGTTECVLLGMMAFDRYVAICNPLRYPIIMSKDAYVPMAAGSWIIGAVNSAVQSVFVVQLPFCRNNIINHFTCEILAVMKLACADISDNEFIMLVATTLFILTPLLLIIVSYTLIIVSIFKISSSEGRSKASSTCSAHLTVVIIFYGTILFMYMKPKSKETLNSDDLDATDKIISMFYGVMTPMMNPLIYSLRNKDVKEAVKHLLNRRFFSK
How it was run: as §1

OR13C3 (Homo sapiens) = biological target: T9, OR13C3 (Homo sapiens) (UniProt Q8NGS6)
T9 sequence (whole entry): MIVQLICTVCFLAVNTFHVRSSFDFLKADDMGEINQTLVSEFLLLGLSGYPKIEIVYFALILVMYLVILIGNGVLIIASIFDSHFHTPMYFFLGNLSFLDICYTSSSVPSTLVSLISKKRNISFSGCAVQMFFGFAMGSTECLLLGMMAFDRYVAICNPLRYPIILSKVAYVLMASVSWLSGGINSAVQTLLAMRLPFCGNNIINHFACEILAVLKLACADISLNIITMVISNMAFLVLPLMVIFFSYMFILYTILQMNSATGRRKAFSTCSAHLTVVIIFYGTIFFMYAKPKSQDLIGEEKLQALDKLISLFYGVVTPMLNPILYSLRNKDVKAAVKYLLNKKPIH
How it was run: as §1

OR13C4 (Homo sapiens) = biological target: T10, OR13C4 (Homo sapiens) (UniProt Q8NGS5)
T10 sequence (whole entry): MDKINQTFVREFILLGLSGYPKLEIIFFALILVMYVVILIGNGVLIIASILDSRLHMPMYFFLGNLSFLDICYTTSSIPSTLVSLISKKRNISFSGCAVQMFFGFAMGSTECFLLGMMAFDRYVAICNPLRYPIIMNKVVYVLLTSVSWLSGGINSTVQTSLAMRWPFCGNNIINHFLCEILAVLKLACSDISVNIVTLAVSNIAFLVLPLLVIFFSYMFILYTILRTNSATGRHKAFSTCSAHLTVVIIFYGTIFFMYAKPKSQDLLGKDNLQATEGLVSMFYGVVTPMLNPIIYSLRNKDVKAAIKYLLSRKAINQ
How it was run: as §1

OR13C5 (Homo sapiens) = biological target: T11, OR13C5 (Homo sapiens) (UniProt Q8NGS8)
T11 sequence (whole entry): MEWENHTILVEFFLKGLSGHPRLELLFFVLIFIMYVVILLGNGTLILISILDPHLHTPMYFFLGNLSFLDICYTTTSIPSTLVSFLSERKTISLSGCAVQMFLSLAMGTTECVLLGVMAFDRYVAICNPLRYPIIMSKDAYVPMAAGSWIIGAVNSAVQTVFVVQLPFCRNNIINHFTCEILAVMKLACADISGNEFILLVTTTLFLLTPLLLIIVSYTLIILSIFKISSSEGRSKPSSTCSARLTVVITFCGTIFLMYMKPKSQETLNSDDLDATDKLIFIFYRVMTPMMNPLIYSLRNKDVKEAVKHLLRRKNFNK
How it was run: as §1

OR13C8 (Homo sapiens) = biological target: T12, OR13C8 (Homo sapiens) (UniProt Q8NGS7)
T12 sequence (whole entry): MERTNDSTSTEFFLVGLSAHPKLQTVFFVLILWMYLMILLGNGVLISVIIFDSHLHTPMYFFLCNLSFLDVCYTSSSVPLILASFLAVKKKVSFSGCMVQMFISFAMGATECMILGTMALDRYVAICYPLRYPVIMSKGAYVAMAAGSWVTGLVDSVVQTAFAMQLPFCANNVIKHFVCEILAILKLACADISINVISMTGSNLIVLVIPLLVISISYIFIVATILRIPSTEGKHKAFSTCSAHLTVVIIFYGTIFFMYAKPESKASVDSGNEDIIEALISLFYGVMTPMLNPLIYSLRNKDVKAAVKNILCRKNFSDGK
How it was run: as §1

OR13C9 (Homo sapiens) = biological target: T13, OR13C9 (Homo sapiens) (UniProt Q8NGT0)
T13 sequence (whole entry): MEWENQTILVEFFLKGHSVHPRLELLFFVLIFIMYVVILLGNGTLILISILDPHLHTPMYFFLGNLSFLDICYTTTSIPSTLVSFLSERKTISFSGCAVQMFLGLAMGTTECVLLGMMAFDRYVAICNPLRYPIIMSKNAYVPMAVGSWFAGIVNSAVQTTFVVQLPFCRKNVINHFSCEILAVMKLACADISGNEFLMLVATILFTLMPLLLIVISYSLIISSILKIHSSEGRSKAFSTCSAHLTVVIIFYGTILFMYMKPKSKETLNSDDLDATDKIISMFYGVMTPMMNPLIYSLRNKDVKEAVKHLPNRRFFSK
How it was run: as §1

OR13D1 (Homo sapiens) = biological target: T14, OR13D1 (Homo sapiens) (UniProt Q8NGV5)
T14 sequence (whole entry): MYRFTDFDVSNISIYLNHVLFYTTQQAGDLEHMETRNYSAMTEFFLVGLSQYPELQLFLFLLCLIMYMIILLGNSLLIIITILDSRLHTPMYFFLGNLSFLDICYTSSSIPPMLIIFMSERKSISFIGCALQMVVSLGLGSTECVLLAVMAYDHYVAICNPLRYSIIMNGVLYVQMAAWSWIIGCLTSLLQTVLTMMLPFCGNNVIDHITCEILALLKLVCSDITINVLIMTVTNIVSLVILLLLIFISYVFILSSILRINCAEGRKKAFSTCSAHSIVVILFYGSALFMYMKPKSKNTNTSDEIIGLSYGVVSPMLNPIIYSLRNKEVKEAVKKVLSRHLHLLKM
How it was run: as §1

OR13F1 (Homo sapiens) = biological target: T15, OR13F1 (Homo sapiens) (UniProt Q8NGS4)
T15 sequence (whole entry): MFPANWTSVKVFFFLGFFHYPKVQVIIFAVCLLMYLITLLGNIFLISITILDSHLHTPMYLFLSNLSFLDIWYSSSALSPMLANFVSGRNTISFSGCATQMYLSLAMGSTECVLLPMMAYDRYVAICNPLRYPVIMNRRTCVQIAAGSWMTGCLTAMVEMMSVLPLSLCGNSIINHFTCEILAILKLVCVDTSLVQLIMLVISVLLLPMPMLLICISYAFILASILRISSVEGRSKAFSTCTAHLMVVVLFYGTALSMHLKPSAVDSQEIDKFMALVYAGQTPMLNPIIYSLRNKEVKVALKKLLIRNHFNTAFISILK
How it was run: as §1

OR13G1 (Homo sapiens) = biological target: T16, OR13G1 (Homo sapiens) (UniProt Q8NGZ3)
T16 sequence (whole entry): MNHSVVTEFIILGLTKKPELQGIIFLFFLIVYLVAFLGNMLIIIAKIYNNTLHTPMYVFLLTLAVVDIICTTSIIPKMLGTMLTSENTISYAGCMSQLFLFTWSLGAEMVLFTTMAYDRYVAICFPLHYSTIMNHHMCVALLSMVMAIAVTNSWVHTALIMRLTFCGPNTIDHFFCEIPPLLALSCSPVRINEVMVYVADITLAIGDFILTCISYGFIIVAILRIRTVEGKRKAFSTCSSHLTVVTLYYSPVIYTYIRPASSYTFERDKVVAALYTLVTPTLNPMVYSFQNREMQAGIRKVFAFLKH
How it was run: as §1

Q: How did the “odorant receptor agonist call” value (OR11H2 (Homo sapiens)) turn out when `CCCCCC(S)C(C)CO` (stereo unspecified) was run?
A: active

Q: And the “odorant receptor agonist call” value (OR11H4 (Homo sapiens))?
A: inactive

Q: And the “odorant receptor agonist call” value (OR11H6 (Homo sapiens))?
A: inactive

Q: And the “odorant receptor agonist call” value (OR11L1 (Homo sapiens))?
A: inactive

Q: And the “odorant receptor agonist call” value (OR12D2 (Homo sapiens))?
A: inactive

Q: And the “odorant receptor agonist call” value (OR12D3 (Homo sapiens))?
A: inactive

Q: And the “odorant receptor agonist call” value (OR13A1 (Homo sapiens))?
A: inactive

Q: And the “odorant receptor agonist call” value (OR13C2 (Homo sapiens))?
A: inactive

Q: And the “odorant receptor agonist call” value (OR13C3 (Homo sapiens))?
A: inactive

Q: And the “odorant receptor agonist call” value (OR13C4 (Homo sapiens))?
A: inactive

Q: And the “odorant receptor agonist call” value (OR13C5 (Homo sapiens))?
A: inactive

Q: What about the “odorant receptor agonist call” value (OR13C8 (Homo sapiens)) of the same compound?
A: inactive

Q: What about the “odorant receptor agonist call” value (OR13C9 (Homo sapiens)) of the same compound?
A: active

Q: What about the “odorant receptor agonist call” value (OR13D1 (Homo sapiens)) of the same compound?
A: inactive

Q: And the “odorant receptor agonist call” value (OR13F1 (Homo sapiens))?
A: inactive

Q: And the “odorant receptor agonist call” value (OR13G1 (Homo sapiens))?
A: inactive
